This is a sample that favours compounds with a hit; in the whole collection about 3.3% have one here.
HTR1E antagonist: 5-HT1E (human) receptor antagonism. inhibition, % at 6 µM. 65,000 compounds, 0.99% hits. P28566. CHO 5-HT1E Ga15 NFAT-bla reporter, FRET, antagonist;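 active = inhibition above a set limit, the mean inhibition across every tested compound plus 3 SD, cut at about 29% in these data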;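 also: signal is the 460 over 535 nm emission ratio of beta-lactamase substrate; 0% = agonist plus DMSO wells and 100% = wells without agonist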
HEK293 NFkB inh: inhibitors of the PMA/ionomycin-induced NF-kB reporter in HEK293 cells; inhibition, % at 3 µM; HEK-293 NF-kB luciferase reporter, luminescence; AID 465; 62,000 compounds, 0.21% hits;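 active = inhibition above the mean of all tested compounds plus 3 SD, cut at about 40% in these data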;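 also: 0% = stimulated DMSO wells and 100% = 10 µM reference inhibitor 5653914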
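System: NF-kB luciferase reporter HEK-293 cells | Replication: Single test | Control set: DMSO vs reference inhibitor | Evaluation: % inhibition | Schedule: 1 h pretreatment, 16 h stimulation, 37 °C | Probe or stimulus: PMA with ionomycin | Compound dosing: One dose, 3 µM | Detection: Luciferase luminescence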
5HT1a ag: activates the human 5-HT1a serotonin receptor | AID 567 | activation, % at 10 µM | P08908 | 65,000 compounds, 0.56% hits | CHO 5-HT1a Ga15 NFAT-bla reporter, FRET ratio; 0% basal, 100% maximal reference agonist;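 active = activation above the screen-wide mean activation plus 3 SD, cut at about 19% in these data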;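 also: 0% = DMSO wells and 100% = 5-CT at EC100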
Target sequence (P08908 whole entry, looked up): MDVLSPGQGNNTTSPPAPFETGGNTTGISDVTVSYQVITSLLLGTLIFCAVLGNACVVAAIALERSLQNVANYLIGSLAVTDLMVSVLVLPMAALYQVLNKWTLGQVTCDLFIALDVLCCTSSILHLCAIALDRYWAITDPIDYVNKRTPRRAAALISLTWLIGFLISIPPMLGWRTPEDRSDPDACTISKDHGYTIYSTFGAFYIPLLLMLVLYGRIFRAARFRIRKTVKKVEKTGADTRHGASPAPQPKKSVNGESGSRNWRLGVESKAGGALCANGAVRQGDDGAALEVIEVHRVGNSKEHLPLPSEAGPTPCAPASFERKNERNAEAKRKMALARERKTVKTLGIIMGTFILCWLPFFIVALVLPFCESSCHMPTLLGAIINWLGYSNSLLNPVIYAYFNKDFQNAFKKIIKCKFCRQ
HTR1E agonist: 5-HT1E (human) receptor agonism; CHO 5-HT1E Ga15 NFAT-bla reporter, FRET; 0% DMSO wells, 100% control agonist wells; activation, % at 6 µM; P28566; 65,000 compounds, 0.69% hits;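 active = activation above a set limit, the screen-wide mean activation plus 3 SD, cut at about 8.5% in these data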;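 also: 100% = positive control agonist at 1 µM giving full maximal response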
5-HT1A blocker: blocks the human serotonin 5-HT1a receptor | CHO 5-HT1a Ga15 NFAT-bla reporter, antagonist mode | P08908 | 62,000 compounds, 0.68% hits | inhibition, % at 10 µM;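 active = inhibition above the mean of all tested compounds plus 3 SD, cut at about 43% in these data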;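 also: receptor stimulated by 5-CT agonist at 100 nM near EC80; beta-lactamase reporter measured by ratiometric fluorescence of a cleavable substrate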
Jurkat tox 60K: cytotoxicity toward Jurkat cells | Jurkat E6.1 viability, ATP luminescence, 48 h | inhibition, % at 4 µM | 56,000 compounds, 1.2% hits | AID 463;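 active = inhibition above the mean inhibition of all tested compounds plus 3 SD, cut at about 28% in these data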
* marks the source's active call; other numbers are inactive results; nt = no result given.

SMILES | HTR1E antagonist | HEK293 NFkB inh | 5HT1a ag | HTR1E agonist | 5-HT1A blocker | Jurkat tox 60K
CCOC(=O)Cc1c(C)nc2c(-c3ccc(Cl)cc3)c[nH]n2c1=O | 7 | 3 | -1 | 0 | 8 | -6
CC1(C)CC(=O)C(C=Nc2ccc(O)cc2)=C(O)C1 | 10 | 21 | -5 | 0 | 12 | 6
CCSc1nc2sc3c(c2c(=O)n1C1CCCCC1)CCN(C)C3 | -4 | nt | 5 | 0 | nt | nt
Cc1nc2ccc(S(=O)(=O)NCC(=O)N3CCCC(C)C3)cc2s1 (stereo not drawn) | -12 | -2 | -1 | 0 | -1 | -4
COc1ccccc1-c1cc(C(F)(F)F)nc(S(=O)(=O)CCCC(=O)N2CCOCC2)n1 | 59* | -5 | 8 | 5 | 26 | 62*
COc1ccc(-c2noc(CCC(=O)Nc3nc4ccccc4s3)n2)cc1 | 6 | 17 | -3 | -1 | -2 | nt
COc1ccc(N2CCN(C(c3cccc(OC)c3OC)c3nnnn3C3CCCC3)CC2)cc1 (stereo not drawn) | 4 | 14 | -1 | 0 | 44* | 2
CCOC(=O)c1cc2c(=O)n3ccccc3nc2n(CCCOC)c1=NC(C)=O | 1 | 10 | 23* | 7 | -45 | nt
O=C(Cn1nc(-c2ccc3c(c2)OCCO3)ccc1=O)Nc1ccc(N2CCOCC2)cc1 | -5 | 16 | 4 | 0 | -7 | nt
O=C(Nc1ccc(S(=O)(=O)NCc2ccco2)cc1)c1ccc2ccccc2n1 | 4 | 10 | -1 | 0 | 49* | 23
CCOc1ccccc1NC(=O)CCSc1nc2n[nH]c(C)c2c(=N)n1-c1ccccc1Cl | 24 | 14 | 6 | 2 | -5 | nt
COc1cc2c(cc1OC)CN(Cc1ccc(OC)c(C)c1OC)CC2 | 12 | 13 | 1 | -2 | 41 | 16
O=S(=O)(c1cccc(S(=O)(=O)N2CCCC2)c1)c1cccc(S(=O)(=O)N2CCCC2)c1 | -6 | 12 | -6 | -1 | -6 | -2
Cc1ccc(Cn2ccc(NC(=O)c3cc(-c4cccs4)on3)n2)cc1 | -19 | 0 | -1 | 1 | -6 | -1
COCCCNc1nc2c(c(=O)n(C)c(=O)n2C)n1Cc1cccc(OC)c1 | -4 | nt | 4 | 0 | nt | nt
COc1ccc(N=c2oc3c(OC)cccc3cc2C(=O)NCc2ccco2)c(OC)c1 | -3 | -4 | 0 | 0 | 0 | 7
CCn1c(SCC(=O)Nc2cccc(C)c2)nc2c(c1=O)SC(C)C2 (stereo not drawn) | 1 | 14 | -1 | 1 | 12 | 4
Cc1c(Br)cc(C(=O)NCc2ccco2)c(C)c1C | 13 | 6 | -1 | 0 | 12 | -1
O=C(Nc1ccn(-c2ccccc2)n1)c1ccc(S(=O)(=O)N2CCCCCC2)cc1 | -6 | 15 | 0 | 0 | -17 | 34*
O=C1CC(C(=O)Nc2ccccc2)C2(CCCC2)O1 (stereo not drawn) | 1 | 14 | -1 | 14* | 1 | nt
Cc1ccc(C(=O)N2CCCC(c3nc4c(nnn4Cc4ccccc4)c(=O)[nH]3)C2)cc1 (stereo not drawn) | 8 | 3 | 21* | 0 | 4 | 0
Nc1ccc(CN2CCN(c3ccc4ccccc4n3)CC2)cc1 | 1 | 2 | -1 | 14* | 11 | -3
CSc1ccc(Cl)c(C(=O)NCc2ccco2)c1 | 32* | 14 | -4 | -1 | 6 | 2
CC1=C(C(=O)OCC(C)C)C(c2cccc(F)c2)N2C(=O)C(C)SC2=N1 (stereo not drawn) | 12 | 1 | 0 | 14* | 5 | -2
O=C(Nc1cccc(NC(=O)c2nccc3ccccc23)c1)c1ccco1 | 4 | 7 | 1 | 0 | 4 | 2
SMILES | HTR1E antagonist | HEK293 NFkB inh | 5HT1a ag | HTR1E agonist | 5-HT1A blocker | Jurkat tox 60K
CCN(CC)C(=O)C(C)N(C#N)c1nc(NC(C)C)nc(NC(C)C)n1 (stereo not drawn) | 3 | 10 | 1 | -1 | -2 | nt
CC(=O)NC(CC(C)C)C(=O)NC(=O)NCc1ccccc1 (stereo not drawn) | -5 | 13 | -2 | 0 | 5 | -1
Cn1ncc2c(Nc3ccc(-c4ccccc4)cc3)ncnc21 | 10 | 8 | -2 | 1 | 1 | 35*
COc1ccc(-c2cn3c(C)c(C(=O)Nc4cc(NC(C)=O)ccc4OC)sc3n2)cc1 | 2 | 24 | 4 | 0 | 16 | 48*
CC(C)Nc1nc2n(c(=O)n1)CCN2C(C)C | 0 | 5 | 1 | 0 | -3 | -8
O=C(CCNC(=O)Cn1ccc2ccccc2c1=O)NCCN1CCc2ccccc2C1 | -5 | 2 | 0 | 1 | 2 | -3
CCOC(=O)C1CCCN(C(=O)c2cnn3c(C(F)F)cc(-c4ccc(C)cc4)nc23)C1 (stereo not drawn) | -8 | 9 | 1 | 3 | 47* | 6
O=C1c2ccccc2C(Nc2ccc(F)cc2F)N1CCN1CCOCC1 (stereo not drawn) | 12 | 20 | -2 | 1 | 6 | 12
COc1cccc(C(=O)CSc2nnc(COc3cccc4cccnc34)o2)c1 | 12 | 9 | 46* | -2 | 6 | 15
Cc1ccc(OCC(O)Cn2c(=N)n(CCN3CCCCC3)c3ccccc32)cc1 (stereo not drawn) | 6 | 24 | 0 | -1 | 43* | 6
CC1(C)Cc2ccccc2-c2nc(NCCCO)n(-c3ccccc3)c(=O)c21 | 11 | 16 | 1 | 1 | -19 | -4
CCOc1ccccc1OCC(=O)Nc1nnc(COC)s1 | 6 | 17 | 1 | 0 | 0 | 4
O=C(CCN1CCN(c2ccccc2F)CC1)c1ccc(Br)cc1 | 3 | 21 | 1 | 34* | 7 | -5
Nc1nc(CSc2n[nH]c(-c3ccccc3)n2)nc(Nc2ccccc2)n1 | 30* | -11 | 1 | 0 | -11 | -2
Cc1nn(-c2ccccc2)c2sc(C(=O)O)cc12 | 7 | 6 | 1 | 0 | 6 | nt
CCOC(=O)C1=C(N)n2c(s/c(=C\c3cccnc3)c2=O)=C(C#N)C1c1cccnc1 (stereo not drawn) | -7 | 14 | 0 | 19* | -9 | -3
Cc1ccc(-n2ncc3c(N4CCCC4)ncnc32)c(C)c1 | 13 | nt | 0 | 0 | nt | nt
COc1ccc(OC)c(NC(=O)C2C3CCC(C3=C(C)C)C2C(=O)O)c1 (stereo not drawn) | 19 | 8 | 0 | -2 | 20 | 10
N#CC1=C(SCc2ccccc2Cl)NC(=O)C(C(N)=O)C1 (stereo not drawn) | -8 | 11 | -1 | 0 | -2 | -5
O=c1[nH]cnc2cc(Cl)ccc12 | 1 | 16 | 50* | -2 | 5 | -4
CCc1nc(SCc2cccnc2)[nH]c(=O)c1C | 0 | 21 | -2 | 0 | -14 | 1
CCCOc1ccccc1C1CC(=O)NC(C)=C1C(=O)OCC(C)C (stereo not drawn) | 14 | 8 | 0 | 0 | 17 | 4
Cc1cc(Cl)ccc1OCCCC(=O)NO | 4 | -7 | -1 | 0 | 5 | 93*

Source: PubChem BioAssay
